Screening data (PubChem BioAssay)
Most compounds without a hit are left out; they make up all but 2.9% or so of the library.
SENP7 inh – SENP7 protease inhibitors, primary screen, biochemical, luminescence, uHTS. Sentrin-specific protease 7 (Homo sapiens), Q9BQF6. recombinant SENP7, Z-RLRGG-aminoluciferin luminescence, 40 min. inhibition, % at 5 µM. actives 1.5% (n = 330,000);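 active = inhibition above about 50% at the single test dose, limit read from the data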;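 note: plate controls were DMSO with enzyme for no effect and no enzyme buffer wells for full effect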
SENP1 inh – human SENP1 catalytic domain inhibitors, primary screen, biochemical, FRET, uHTS; Sentrin-specific protease 1 (Homo sapiens), Q9P0U3; recombinant SENP1 catalytic domain, CyPet-SUMO1-YPet FRET cleavage; inhibition, % at 10 µM; actives 0.21% (n = 360,000); AID 624204, 2012;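 active = inhibition at least 30% at 10 µM, raw YFP signal under a set limit, fluorescence ratio 0.5 to 1.5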;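 note: 0% = enzyme with DMSO and 100% = no enzyme wells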
Target sequence (Q9P0U3 419-644 limits assumed): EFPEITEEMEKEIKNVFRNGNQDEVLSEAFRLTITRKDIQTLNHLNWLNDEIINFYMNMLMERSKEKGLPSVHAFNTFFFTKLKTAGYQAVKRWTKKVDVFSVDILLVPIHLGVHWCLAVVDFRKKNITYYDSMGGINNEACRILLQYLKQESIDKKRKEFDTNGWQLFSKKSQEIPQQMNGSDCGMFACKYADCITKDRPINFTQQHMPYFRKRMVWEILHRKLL
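Material – human SENP1 catalytic domain · Input – SENP1 enzyme, 20 pM final · Compound dosing – single concentration of 10 µM compound, 0.5% DMSO final · Timing – enzyme reaction for 50 min at room temperature, dark · Measured by – FRET fluorescence in CFP and YFP emission channels · Control set – no-enzyme wells low, DMSO-plus-enzyme wells high control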
HSP90 inh – HSP90 inhibitors, primary screen, cell lysate, luminescence; Heat shock protein HSP 90 (rabbit reticulocyte lysate; luciferase refolding); inhibition, % at 5.6 µM; actives 0.91% (n = 290,000); Rabbit reticulocyte lysate, luciferase refolding luminescence, 3 h;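 active = inhibition above the screen-wide mean plus 3 SD, computed separately per campaign, cut at about 16% in these data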;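 note: 0% = DMSO wells and 100% = 60 µM geldanamycin wells; inhibitors lower the luminescence because luciferase stays unfolded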
SENP6 inh – SENP6 protease inhibitors, primary screen, biochemical, luminescence, uHTS; Sentrin-specific protease 6 (Homo sapiens), Q9GZR1; Recombinant SENP6 catalytic domain, aminoluciferin luminescence; inhibition, % at 10 µM; actives 1.8% (n = 330,000);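 active = inhibition above about 50% at the single tested dose, limit read from the data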;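 note: plate controls were DMSO wells with enzyme for no effect and DMSO wells lacking enzyme for full effect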
SENP8 block-1 – human SENP8 protease inhibitors, primary screen, biochemical, fluorescence, Nedd8 protein substrate, uHTS; Sentrin-specific protease 8 (Homo sapiens), Q96LD8; recombinant SENP8; inhibition, % at 20 µM; actives 0.64% (n = 360,000); in the data active = inhibition mostly above about 40%, no sharp cut-off; inactive = mostly below about 27%
Target sequence (Q96LD8 whole entry, looked up): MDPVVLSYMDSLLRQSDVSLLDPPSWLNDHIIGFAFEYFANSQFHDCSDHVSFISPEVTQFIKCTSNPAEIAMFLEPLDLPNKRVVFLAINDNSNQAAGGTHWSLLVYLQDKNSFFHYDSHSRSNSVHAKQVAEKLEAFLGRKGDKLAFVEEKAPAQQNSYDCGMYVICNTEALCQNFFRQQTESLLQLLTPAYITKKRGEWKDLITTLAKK
SENP8 block-2 – SENP8 protease inhibitors, primary screen, biochemical, luminescence. actives 1.2% (n = 330,000). inhibition, % at 10 µM. purified SENP8, Z-RLRGG-aminoluciferin cleavage; in the data active = inhibition above about 50%
SENP8 conf – SENP8 protease inhibitors, retest, confirmation, biochemical, luminescence, single concentration; AID 488912, 2010; Recombinant SENP8, Z-RLRGG-aminoluciferin luminescence, 60 min; shares compounds with SENP7 inh; actives 40% (n = 6,200); inhibition, % at 12.5 µM;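 active = mean inhibition across replicates above about 50%, limit read from the data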
SENP6 conf – SENP6 protease inhibitors, confirmation, biochemical, luminescence, single concentration; shares compounds with SENP7 inh; recombinant SENP6, Z-RLRGG-aminoluciferin luminescence; inhibition, % at 12.5 µM; actives 58% (n = 6,200); AID 488915, 2010
SENP7 conf – SENP7 protease inhibitors, retest, confirmation, biochemical, luminescence, single concentration. actives 69% (n = 6,200). inhibition, % at 12.5 µM. AID 488917, 2010. recombinant SENP7, Z-RLRGG-aminoluciferin luminescence, 40 min. shares compounds with SENP7 inh
Casp3 select – caspase-3 protease inhibitors, confirmation, selectivity assay for SENP inhibitor project, biochemical, single concentration; shares compounds with SENP7 inh; purified caspase-3, Z-DEVD-aminoluciferin luminescence, 60 min; inhibition, % at 12.5 µM; actives 60% (n = 6,200); AID 488918, 2010;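 active = mean inhibition above about 50%, limit read from the data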;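 note: plate controls were enzyme with DMSO for no effect and wells without caspase-3 for full effect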
Luc interf – counter-screen for SENP inhibitors: luminescence interference. actives 39% (n = 6,200). shares compounds with SENP7 inh. AID 488919. Pre-incubated SENP8/Z-RLRGG-aminoluciferin, luciferase luminescence interference. inhibition, % at 12.5 µM;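 active = mean inhibition above about 50% when retested at one dose, limit read from the data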;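 note: plate controls were DMSO wells with completed reaction for no effect and substrate without enzyme for full effect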
* marks the source's active call; other numbers are inactive results; / = not tested or not shown.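 Rule for the calls, unless noted: active = mean inhibition above about 50% in the one-dose retest (limit read from the data); inactive = the rest.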

SMILES	SENP7 inh	SENP1 inh	HSP90 inh	SENP6 inh	SENP8 block-1	SENP8 block-2	SENP8 conf	SENP6 conf	SENP7 conf	Casp3 select	Luc interf
O=C1NC[C@@H](CCCCN2C[C@H](Cc3ccc(O)cc3)N(CC3CCCCC3)C(=O)C2=O)N(CC2CCCCC2)C1=O	/	3	/	/	8	/	/	/	/	/	/
CCOc1cc(/C=N/O)cc(Br)c1OCC	6	-1	-4	-4	31	7	/	/	/	/	/
Cc1cc(C(=O)Nc2nc3c(s2)CCCC3)cs1	86*	-2	7	84*	-4	67*	2	75*	98*	84*	21
Cc1c(C(=O)N2CCC(C)CC2)oc2ccc(S(=O)(=O)N3CCC4(CC3)OCCO4)cc12	75*	1	2	6	8	3	6	8	7	3	2
CCOC(=O)c1sc(NC(=O)c2ccccc2OC)nc1C	102*	3	-3	97*	-113	98*	80*	70*	99*	63*	13
Cc1ccc(NC(=S)Nc2cccc3cnccc23)cc1	70*	-5	5	92*	-110	87*	-3	25	4	7	9
O=C(Nc1cccc(Cl)c1)c1ccc2c(c1)OCCO2	95*	1	7	91*	-3	92*	0	93*	101*	89*	94*
O=C(NNC(=S)Nc1ccc(Br)cc1)c1cccnc1	4	1	1	-10	12	0	/	/	/	/	/
CN=CC1=C(O)c2ccccc2C1=O	-4	0	1	1	2	2	/	/	/	/	/
O=C(N/N=C/c1cccnc1)c1cc(-c2ccc(Br)cc2)nc2ccccc12	-6	-1	-4	3	2	-11	/	/	/	/	/
C=CCNc1ncnc2c1ncn2[C@H]1CN(CCc2ccccc2)C[C@@H](CO)O1	/	1	/	/	3	/	/	/	/	/	/
COc1ccc(C(CNc2ccc(S(C)(=O)=O)cc2[N+](=O)[O-])N(C)C)cc1OC (stereo not drawn)	5	1	4	0	11	5	/	/	/	/	/
COC(=O)c1[nH]c2cccc(Cl)c2c1NC(=O)CN1CCN(CCO)CC1	101*	1	-1	13	-17	1	11	10	0	-4	-3
COc1ccc(NC(=O)c2ccc(-c3ccccc3Cl)o2)cc1	52*	0	-2	75*	6	69*	48	64*	86*	49	5
COc1ccc(N=Cc2ccccc2O)cc1	/	-4	/	/	23	/	/	/	/	/	/
Cc1ccccc1-c1nnc(-c2ccccc2C)o1	85*	0	2	77*	1	58*	13	29	63*	41	11
CN(Cc1ccccc1F)C(=O)COc1ccc(C(=O)c2ccccc2)cc1	-10	1	-1	-11	10	-4	/	/	/	/	/
COc1cc(OC)cc(-c2nc(-c3ccccc3)no2)c1	28	2	-1	48	-10	-4	/	/	/	/	/
